Data as given in paper PMC8373685 (European journal of medicinal chemistry, 2021).
Each block holds one compound with its values, some of them ahead of it.

Legend:
[1] = test system: TNFα-induced IKKβ-mediated NFκB activity; assay: κB luciferase reporter assay; assay type: cell-based; conditions: for inhibition of TNFα-induced NFκB activity (SAR, in words): A549 luciferase reporter
[2] = Pharmacokinetic studies in mice; assay type: in vivo, CD1 mice
Summary of the method: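 CD1 mice received test compound orally at 20 mg/kg in DMSO:PEG400:H₂O 1:4:5, or intravenously at 10 mg/kg in DMSO:PEG400:H₂O 1:5:4. Mice were sacrificed at 0.083–24 h (8 time points) and plasma analysed by LC/MS/MS with carbamazepine as internal standard. PK parameters came from non-compartmental analysis; oral bioavailability was derived from oral versus intravenous AUC.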

[3] = test system: MiaPaCa2 cells; assay: Colony formation assay; assay type: cell-based; conditions: 5 μM; compared to DMSO treated cells
Summary of the method: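 MiaPaCa2 cells (1.0×10³) were seeded in 6-well plates and treated 24 h. They were then washed and grown 8–10 days, with medium changed every 3 days. Cells were fixed in 4% paraformaldehyde 15 min and stained with 0.5% crystal violet 2 h at room temperature. Colonies were counted in triplicate from 10x bright-field images against vehicle (DMSO); unpaired t-test.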

[4] = test system: MiaPaCa2 cells; assay: Live/dead cell assay; assay type: cell-based; conditions: 5 and 10 μM for 24h
[5] = test system: MiaPaCa2 cells subcutaneously implanted; assay: Pancreatic tumor xenograft model; assay type: in vivo, athymic nude mice; conditions: treated versus vehicle, n = 5
Summary of the method: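 MiaPaCa2 cells (2.5×10⁶, Matrigel 2:1) were implanted s.c. in the flank of athymic nude mice and randomized at day 20 (n=6/group). Arms: vehicle, test compound 40 mg/kg orally daily, gemcitabine 15 mg/kg i.p. every 72 h, or combination. Mice were sacrificed after day 27. On FFPE tumors, Ki-67 was scored as % positive cells over 4 fields, and p-IKKβ by IHC histoscore (proportion 1–5 × intensity 0–3); n=5, unpaired t-test.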

[6] = test system: MiaPaCa2; assay: Growth inhibition assay; assay type: cell-based
Summary of the method: (§1)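 Cell viability was read with PrestoBlue after 72 h incubation with test compound, n=3. Data are average ± SEM.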

[7] = test system: T3M4; assay: Growth inhibition assay; assay type: cell-based; conditions: 3-day cell growth assay
Summary of the method: as §1

[8] = test system: MiaPaCa2 cells; assay: Cell scratch; assay type: cell-based; conditions: 5 μM at 24 and 48h; compared to DMSO
[9] = test system: caspase 3/7 activity in MiaPaCa2 cells; assay: Caspase 3/7 assay; assay type: cell-based; conditions: 10 μM, 24h
Summary of the method: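 MiaPaCa2 cells were exposed to test compound for 24 h at 0.1% final DMSO, n=3. At 21 h, alamarBlue (1/10 well volume) was added for 3 h and fluorescence read at 560ex/590em. Plates equilibrated 15 min at room temperature, then Caspase-Glo reagent was added and luminescence read 2 h later. Value = (luminescence×100/fluorescence)/DMSO average.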

inhibition of TNFα-induced NFκB activity (SAR, in words) ([1]; screened at 10μM): further improvement of activity
Compound: 1-(3-(1-methyl-1H-pyrazol-4-yl)quinoxalin-6-yl)-3-(3-(trifluoromethyl)phenyl)urea [compound 79]

potency in NFκB screen relative to 13–197 ([1]; screened at 10μM): ~ 3 fold
Compound: 1-(3-chloro-4-fluorophenyl)-3-(3-(1-methyl-1H-pyrazol-4-yl)quinoxalin-6-yl)urea [compound 80]

inhibition of TNFα-induced NFκB activity (SAR, in words) ([1]; screened at 10μM): further improved
Compound: 1-(4-fluoro-3-(trifluoromethoxy)phenyl)-3-(3-(1-methyl-1H-pyrazol-4-yl)quinoxalin-6-yl)urea [compound 83]

increase in oral bioavailability (%F) relative to 13–197 [2]: ~ 5.7 fold | intravenous exposure (AUC0−∞) relative to oral exposure ([2]; 10 mg/kg intravenous versus 20 mg/kg oral): ~ 2.8 fold | Tmax and Cmax relative to 13–197 ([2]; 20 mg/kg oral): ~ 2.5 times | exposure (AUC0−∞) relative to 13–197 ([2]; 20 mg/kg oral): ~ 4.3 fold | IC50 ratio versus 13–197, TNFα-induced NFκB inhibition ([1]; 84 versus reported value for 13–197): ~ 2.5 fold | IC50 ([1]; read-out: IC50, TNFα-induced IKKβ-mediated NFκB activity, dose-response, dual luciferase reporter assay, n = 3): 3.3 ± 0.5 µM | inhibition of TNFα-induced NFκB activity (SAR, in words) ([1]; screened at 10μM): most potent inhibitor
Compound: 1-(4-fluoro-3-(trifluoromethyl)phenyl)-3-(3-(1-methyl-1H-pyrazol-4-yl)quinoxalin-6-yl)urea [compound 84]
inhibition of colony forming ability [3]: > 50% | cell death in live/dead assay [4]: induced MiaPaCa2 cell death in a dose-dependent manner | p-IKKβ levels in tumor tissue ([5]; immunohistochemistry): reduction in p-IKKβ levels | Ki67 staining (proliferation index) in tumor tissue [5]: reduction in Ki67 staining | growth inhibition ([6]; 3-day cell growth assay, MiaPaCa2): low-μM potency | potency in inhibiting pancreatic cancer cell growth relative to 13–197 ([6]; cell line not specified at place): ~ 4 fold | growth inhibition [7]: low-μM potency | inhibition of cell migration [8]: more effective inhibiting the migration of PDAC cells | caspase 3/7 activation [9]: most potently induced caspase activation | caspase 3/7 induction relative to 13–197 [9]: ~ 4 fold

inhibition of TNFα-induced NFκB activity (SAR, in words) ([1]; screened at 10μM): activity was restored
Compound: 1-(4-fluoro-3-methoxyphenyl)-3-(3-(1-methyl-1H-pyrazol-4-yl)quinoxalin-6-yl)urea [compound 82]

inhibition of TNFα-induced NFκB activity (SAR, in words) ([1]; screened at 10μM): dramatically reduced the activity
Compound: 1-(4-fluoro-3-methylphenyl)-3-(3-(1-methyl-1H-pyrazol-4-yl)quinoxalin-6-yl)urea [compound 81]

inhibition of TNFα-induced NFκB activity (SAR, in words) ([1]; screened at 10μM): loss of activity
Compound: Cn1cc(-c2cnc3ccc(NC(=O)Nc4ccc(F)c(Br)c4)cc3c2)cn1 [compound 85, 1-(3-bromo-4-fluorophenyl)-3-(3-(1-methyl-1H-pyrazol-4-yl)quinolin-6-yl)urea]

inhibition of TNFα-induced NFκB activity (SAR, in words) ([1]; screened at 10μM): loss of activity
Compound: Cn1ccc(-c2cnc3ccc(NC(=O)Nc4ccc(F)c(Br)c4)cc3n2)c1 [compound 86, 1-(3-bromo-4-fluorophenyl)-3-(3-(1-methyl-1H-pyrrol-3-yl)quinoxalin-6-yl)urea]
